Assay results as given in ChEMBL document CHEMBL4184229, “Synthesis, biological evaluation and docking study of a new series of di-substituted benzoxazole derivatives as selective COX-2 inhibitors and anti-inflammatory agents” (Bioorg Med Chem, 2018).

Experiments:
[1] = biological target: T1, Prostaglandin G/H synthase 1 (Ovis aries, UniProt P05979); assay: Inhibition of ovine COX1 assessed as reduction in Prostaglandin production by enzyme immunoassay
T1 sequence (P05979 whole entry): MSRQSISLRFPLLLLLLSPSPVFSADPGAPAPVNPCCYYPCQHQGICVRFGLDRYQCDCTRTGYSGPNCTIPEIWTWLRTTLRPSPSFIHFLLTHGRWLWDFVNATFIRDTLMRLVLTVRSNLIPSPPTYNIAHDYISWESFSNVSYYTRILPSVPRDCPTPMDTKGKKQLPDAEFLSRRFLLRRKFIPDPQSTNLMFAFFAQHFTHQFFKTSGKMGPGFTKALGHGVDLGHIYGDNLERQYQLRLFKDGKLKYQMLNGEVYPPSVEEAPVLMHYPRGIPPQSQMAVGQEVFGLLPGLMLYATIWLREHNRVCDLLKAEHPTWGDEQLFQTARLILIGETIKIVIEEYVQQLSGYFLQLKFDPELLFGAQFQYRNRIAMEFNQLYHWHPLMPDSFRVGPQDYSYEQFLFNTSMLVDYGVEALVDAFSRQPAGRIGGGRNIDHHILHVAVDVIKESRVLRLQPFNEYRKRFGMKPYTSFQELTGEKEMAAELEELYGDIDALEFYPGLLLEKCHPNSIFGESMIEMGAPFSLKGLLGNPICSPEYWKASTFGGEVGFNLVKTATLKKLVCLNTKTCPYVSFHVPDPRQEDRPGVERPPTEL
Summary of the method: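 Enzyme immunoassay kit with ovine COX-1 (human recombinant COX-2 also supplied). Colour intensity read spectrophotometrically; signal is proportional to PG tracer bound to the well and inversely proportional to free PG in the well. Inhibition calculated against control incubations. IC50 taken from the log concentration vs % inhibition curve.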

Rattus norvegicus [2] = assay: Anti-inflammatory activity against carrageenan-induced Wistar albino rat paw edema model assessed as paw edema volume at 20 mg/kg, po pretreated for 30 mins followed by carrageenan-challenge measured immediately by plethysmographic method (reference value: 0.7 ml); assay type: functional
Rattus norvegicus [3] = assay: Ulcerogenicity in Wistar albino rat assessed as severity index at 60 mg/kg, po measured after 6 hrs; assay type: toxicity, organism-based; details: in vivo
Rattus norvegicus [4] = assay: Anti-inflammatory activity against carrageenan-induced Wistar albino rat paw edema model assessed as paw edema volume at 20 mg/kg, po pretreated for 30 mins followed by carrageenan-challenge measured after 3 hrs by plethysmographic method (reference value: 1.14 ml); assay type: functional
Rattus norvegicus [5] = assay: Anti-inflammatory activity against carrageenan-induced Wistar albino rat paw edema model assessed as inhibition of paw edema at 20 mg/kg, po pretreated for 30 mins followed by carrageenan-challenge measured at 1 hr interval for 3 hrs by plethysmographic method relative to control; assay type: functional
Summary of the method: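 Wistar albino rats housed at 25-28 °C, 50–65% relative humidity, 12 h light/dark cycle; five per group. Oral dosing; control group given an equivalent volume of normal saline. Half an hour later, 0.1 ml of 1.0% w/v carrageenan in 0.9% saline injected into the sub-plantar tissue of the hind paw. […] Values taken at 3 h as mean ± SEM; Tukey's test versus control.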

IC50 [1] | SMILES | Activity (Rattus norvegicus [2]) | UI (Rattus norvegicus [3]) | Activity (Rattus norvegicus [4]) | inhibition in vivo at 20 mg/kg (Rattus norvegicus [5])
8.82 µM | COc1ccc(-c2nc3cc(NC(=O)c4cccc(Cl)c4)ccc3o2)cc1OC | – | – | – | –
7.84 µM | COc1ccc(-c2nc3cc(NC(=O)c4ccc(C)cc4)ccc3o2)cc1OC | – | – | – | –
7.32 µM | COc1ccc(-c2nc3cc(NC(=O)c4ccc(Cl)cc4)ccc3o2)cc1OC | – | – | – | –
8.2 µM | COc1ccc(C(=O)Nc2ccc3oc(-c4ccc(OC)c(OC)c4)nc3c2)cc1OC | – | – | – | –
5.15 µM | COc1ccc(-c2nc3cc(NC(=O)c4ccc([N+](=O)[O-])cc4Cl)ccc3o2)cc1OC | 0.71 mL | 1 | 0.77 mL | 72.7%
1.02 µM | COc1ccc(-c2nc3cc(NC(=O)c4ccccc4Cl)ccc3o2)cc1OC | 0.66 mL | 0.8 | 0.74 mL | 84.1%
10.1 µM | COc1ccc(-c2nc3cc(NC(=O)c4ccccc4Br)ccc3o2)cc1OC | – | – | – | –
9.21 µM | COc1ccc(-c2nc3cc(NC(=O)c4ccccc4C)ccc3o2)cc1OC | – | – | – | –
5.52 µM | COc1ccc(-c2nc3cc(NC(=O)c4cccc([N+](=O)[O-])c4)ccc3o2)cc1OC | 0.57 mL | – | 0.77 mL | 54.5%
3.23 µM | COc1ccc(-c2nc3cc(NC(=O)c4ccc([N+](=O)[O-])cc4)ccc3o2)cc1OC | 0.71 mL | 1.8 | 0.8 mL | 79.5%
16.3 µM | COc1ccc(C(=O)Nc2ccc3oc(-c4ccc(OC)c(OC)c4)nc3c2)cc1 | – | – | – | –
– | CC(C)Cc1ccc(C(C)C(=O)O)cc1 (configuration not stated) [IBUPROFEN] | – | 2.2 | – | 65.9%
6.2 µM | COc1ccc(-c2nc3cc(NC(=O)c4ccccc4)ccc3o2)cc1OC | – | – | – | –
5.21 µM | COc1ccc(-c2nc3cc(NC(=O)c4cccc(C)c4)ccc3o2)cc1OC | – | – | – | –
58.2 µM | COc1ccc(-c2nc3cc(NC(=O)c4ccc(O)cc4)ccc3o2)cc1OC | – | – | – | –
10.2 µM | COc1ccc(-c2nc3cc(NC(=O)c4cc([N+](=O)[O-])ccc4Cl)ccc3o2)cc1OC | – | – | – | –
6.02 µM | COc1cc(OC)cc(C(=O)Nc2ccc3oc(-c4ccc(OC)c(OC)c4)nc3c2)c1 | 0.67 mL | 2.1 | 0.81 mL | 68.2%
